TRPC6 activator: mouse TRPC6 channel activation | Q61143 | HEK293-TRPC6 membrane potential dye fluorescence; stronger effect = higher value | B-score at 10 µM | actives 0.13% (n = 310,000) | AID 2550;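 active = B-score of the integrated fluorescence ratio above library mean plus 3 SD, and starting fluorescence ratio within library mean plus 5 SD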;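 also: higher score means more depolarization so channel activation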
TRPC4 inh: TRPC4 (mouse) channel inhibition; Q9QUQ5; HEK293 TRPC4beta/mu-opioid, DAMGO-evoked Fluo4 calcium flux; stronger effect = lower value; B-score at 10 µM; actives 0.39% (n = 300,000); AID 2247;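 active = B-score over 3 SD under the library average, no early fluorescence shift, positive overall ratio signal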
Target sequence (Q9QUQ5 whole entry, looked up): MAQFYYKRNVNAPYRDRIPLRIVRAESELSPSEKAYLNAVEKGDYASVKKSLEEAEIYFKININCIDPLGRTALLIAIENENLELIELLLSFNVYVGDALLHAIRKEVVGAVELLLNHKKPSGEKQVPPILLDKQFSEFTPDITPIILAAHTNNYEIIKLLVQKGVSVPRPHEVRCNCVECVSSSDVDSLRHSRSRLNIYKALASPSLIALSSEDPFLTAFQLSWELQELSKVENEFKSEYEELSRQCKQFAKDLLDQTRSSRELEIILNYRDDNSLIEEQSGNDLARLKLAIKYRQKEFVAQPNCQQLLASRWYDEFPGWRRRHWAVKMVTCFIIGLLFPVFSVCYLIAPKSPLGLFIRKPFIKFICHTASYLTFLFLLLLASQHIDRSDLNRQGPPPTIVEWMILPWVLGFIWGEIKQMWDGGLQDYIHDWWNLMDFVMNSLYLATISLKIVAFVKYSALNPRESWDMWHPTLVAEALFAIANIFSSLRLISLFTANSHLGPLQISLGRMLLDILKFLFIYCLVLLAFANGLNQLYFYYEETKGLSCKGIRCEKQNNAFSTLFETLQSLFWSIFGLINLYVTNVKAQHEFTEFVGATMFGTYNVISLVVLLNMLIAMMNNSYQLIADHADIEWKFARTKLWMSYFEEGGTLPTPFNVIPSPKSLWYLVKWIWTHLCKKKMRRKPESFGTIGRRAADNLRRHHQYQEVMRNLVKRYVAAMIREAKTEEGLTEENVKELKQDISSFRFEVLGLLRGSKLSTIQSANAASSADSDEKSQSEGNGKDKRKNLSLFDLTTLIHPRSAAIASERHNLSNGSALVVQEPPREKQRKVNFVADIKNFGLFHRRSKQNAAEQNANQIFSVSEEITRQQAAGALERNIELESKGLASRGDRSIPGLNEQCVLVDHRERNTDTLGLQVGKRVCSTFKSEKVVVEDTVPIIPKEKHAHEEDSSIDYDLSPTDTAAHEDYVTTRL
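Material: HEK293 cells with stable TRPC4beta plus mu-opioid receptor expression; probe or stimulus: DAMGO in two steps, submaximal then maximal; technique: Fluo4 calcium fluorescence by kinetic imaging, 5 s 1 Hz baseline; measure: integrated fluorescence ratio relative to baseline, converted to per-well B score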
TRPC4 act: TRPC4 (mouse) channel activation. HEK293 TRPC4beta/mu-opioid, Fluo4 calcium fluorescence; stronger effect = higher value. B-score at 10 µM. actives 0.49% (n = 310,000). AID 2237;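 active = B-score above 5 SD of library B-scores, and initial fluorescence ratio not above library mean plus 5 SD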;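 also: positive B-score marks a calcium rise read as TRPC4 activation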
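Assay system: HEK293 cells stably co-expressing mouse TRPC4beta and mu-opioid receptor / Timing: Fluo4 dye loading 45 min at room temperature, 110 s recording / Signal: Fluo4 calcium-sensitive dye fluorescence, kinetic, 1 Hz baseline / Read-out: integrated baseline-normalised fluorescence ratio, converted to per-well B score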
Yeast superoxide: caloric restriction mimetics inhibiting age-related superoxide in yeast. S. cerevisiae aged cells, superoxide DHE fluorescence; stronger effect = lower value. superoxide response (% of plate mean), % at 10 µM. actives 0.18% (n = 330,000);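 active = superoxide response under a set limit, about three screen SD below normal, cut at about 65% in these data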;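 also: yeast aged for seven days with compound at 30 °C before DHE staining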
TRPC6 inh: inhibitors of mouse TRPC6 channel; Q61143; HEK293-TRPC6, membrane potential dye, ACh-evoked depolarization; stronger effect = lower value; B-score at 10 µM; actives 1.1% (n = 310,000); AID 2553;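 active = B-score under library mean minus 3 SD, initial fluorescence not abnormally high, positive integrated signal ratio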;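 also: B-score derived from integrated fluorescence ratio over the kinetic read; more negative B-score means stronger inhibition of depolarization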
TRPC4 PAM: allosteric potentiators of mouse TRPC4 channel; Q9QUQ5; HEK293 TRPC4beta/mu-opioid, DAMGO EC20, Fluo-4 Ca2+ flux; stronger effect = higher value; B-score at 10 µM; actives 0.42% (n = 310,000);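 active = B-score of calcium response area above 5 SD of library B-scores, with initial fluorescence ratio within 5 SD of library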
Hits are given with their value; - = inactive; . = no result given. A selection: hits, their analogues and other compounds. The true share with any hit is near 2.3%.

SMILES	TRPC6 activator	TRPC4 inh	TRPC4 act	Yeast superoxide	TRPC6 inh	TRPC4 PAM
O=C(Nc1ccc(Br)cc1Cl)c1ccc(OCC2CCCO2)cc1 (centres undefined)	.	.	.	-	.	.
CCOc1ccccc1-c1nc2c(s1)CCc1onc(-c3ccc(OC)cc3)c1-2	-	-	-	-	-	-
O=C(NCCCc1ccccc1)c1ccc(F)cc1	-	-	-	-	-	-
Cc1cc(NC(=O)CSc2nc3ccccc3c(=O)n2C(C)c2ccccc2)no1 (centres undefined)	-	-	-	-	-	-
CC1CCN(c2nc3nonc3nc2N2CCC(C)CC2)CC1	-	-	-	-	-	-
O=C(N/N=C\C=C\c1ccc2c(c1)OCO2)C1COc2cc3ccccc3cc2O1 (centres undefined)	-	-	-	-	-	12
COc1ccc(C(=O)OCC(=O)NCc2cccs2)c(OC)c1OC	.	.	.	-	.	.
CNC1=C(N(C(C)=O)c2ccc(Br)cc2)C(=O)c2ccccc2C1=O	-	-	-	-	-	-
CC1=CC(C)C2C(=O)N(c3ccccc3)C(=O)C2C1 (centres undefined)	-	-	-	-	-	-
COCCOC(=O)/C(=C\c1cc(C(C)(C)C)c(O)c(C(C)(C)C)c1)C(C)=O	-	-	-	-	-	-
CCOC(=O)C1CCN(C2CCN(C(=O)c3oc4c(C)c(C)ccc4c3C)CC2)CC1	-	-6	-	-	-	-
C=CCNC(=S)N/N=C/c1ccc(C(C)(C)C)cc1	-	-6	-	.	-	-
CC(=O)c1ccc(NC(=O)Nc2cccnc2)cc1	-	-	-	-	-	-
CC(=O)Nc1ccc(/C=N/Nc2nc3ccccc3[nH]2)cc1	-	-	-	-	-	-
COc1ccc(C(=O)NNC(=S)NC(=O)C(C)(C)C)cc1	-	-	225	-	-	-
O=C(Nc1cccc(Cl)c1)c1ccc(-n2cncn2)c([N+](=O)[O-])c1	-	-	-	-	-5.5	-
CCn1nc(C)c(CN2CCCC(CO)(Cc3cccc(Cl)c3)C2)c1C (centres undefined)	-	-6	-	-	-	-
O=C(COc1ccc(Br)cc1)N1CCN(S(=O)(=O)/C=C/c2ccccc2)CC1	-	-	-	-	-	11
CCOc1ncccc1C(=O)NCc1ccccc1	-	-	-	-	-	-
O=C(COc1ccccc1F)N1CCN(S(=O)(=O)/C=C/c2ccccc2)CC1	-	-	-	-	-	-
O=C(Nc1ccc(N2CCOCC2)cc1)c1ccc(Cl)nc1	-	-	-	-	-	-
O=C(/C=C/c1ccccc1Cl)N(c1ccccn1)C1CCCCC1	-	-	-	-	-	16
Cc1cc(/C=N/NC(N)=S)c(C)n1-c1ccc(Cl)c(Cl)c1	-	-	-	-	-	-
COc1cccc(CNc2nc3nc(C)c(Cl)c(C)n3n2)c1	-	-	-	-	-	-
CN(C)CCNc1c2c(nc3nnnn13)CCCC2	-	-	44	-	-	-
SMILES	TRPC6 activator	TRPC4 inh	TRPC4 act	Yeast superoxide	TRPC6 inh	TRPC4 PAM
CCC(C(=O)NC1CCCCCC1)c1ccccc1 (centres undefined)	-	-	-	-	-	-
O=C1CCC(=O)N1CCC(c1ccc(F)cc1)c1ccco1 (centres undefined)	-	-	-	-	-	-
Cc1cc2nc(-c3ccccc3)cc(=O)n2[nH]1	-	-	-	-	-	-
CCOc1cc(CNCCCN2CCOCC2)cc(Br)c1OCc1ccccc1Cl	-	-7	-	-	-	-
CCOC(=O)N1CCN(C2=Nc3cccc4cccc2c34)CC1	-	-	-	-	-7.43	-
Clc1ccc(Cn2ncc3c(NCc4ccccc4)ncnc32)c(Cl)c1	-	-	-	-	-	-
CC(NCCCOc1cccc2ccccc12)c1ccccc1 (centres undefined)	-	-	69	-	-	-
Clc1ccc(OCCCc2nc(-c3ccncc3)no2)c(Cl)c1	-	-9	-	-	-	-
CN1CCN(c2nc(-c3cccnc3)nc3scc(-c4ccccc4)c23)CC1	-	-7	64	-	-	-
Cc1ccc(/C=N/NC(=O)CSc2nc3ccccc3n2Cc2ccccc2)o1	-	-	-	-	-	-
O=C(NCCCN1CCN(CCCNC(=O)c2cccc(Cl)c2)CC1)c1cccc(Cl)c1	-	-	-	-	-	18
O=C(NCc1ccccc1)c1cc2ccccc2oc1=O	-	-	-	-	-	-
NCCCn1c(C(=O)c2cc(Cl)c(N)c(Cl)c2)c2ccccc2[n+]1[O-]	-	-	178	-	-	-
CCSc1nnc([C@H](Cc2c[nH]c3ccccc23)NC(=O)OC(C)(C)C)o1	-	-	-	-	-	17
Cn1c(=O)n(C)c2cc(/C=N/n3cnnc3)ccc21	-	-	-	-	-	-
CCc1nnc(NC(=O)c2nc3nc(C)cc(C)n3n2)s1	-	-	-	-	-5.51	-
Cc1cc(S(=O)(=O)N2CCC(N3CCCCC3)CC2)ccc1-n1cnnn1	-	-	-	-	-	33
CCN(C[C@H]1N[C@@](Cc2ccccc2)(C(=O)OC)[C@H]2C(=O)N(C)C(=O)[C@@H]12)C(=O)c1ccccc1	.	.	.	-	.	.
CCCn1ncc(CN2CCC(n3nccc3NC(=O)CCc3ccccc3)CC2)c1C	-	-	100	-	-	-
CC(C)[C@H]1COCCS(=O)(=O)N1Cc1ccccc1F	-	.	-	-	-	-
COc1ccc(-c2cc(C(=O)Nc3cc(S(=O)(=O)N4CCOCC4)ccc3N3CCOCC3)c3ccccc3n2)cc1	-	-	-	-	-	-
Cc1ccc(-c2nn(-c3cccc(F)c3)cc2CN2CCN(c3ccccn3)CC2)o1	-	-	-	-	-	-
C1CCN(c2nc(N3CCCCC3)nc(N3CCNCC3)n2)CC1	-	-	-	-	-	22
CC(=O)/C=C1/C(=O)Nc2ccccc21	-	-5	-	-	-	-
COc1ccc(-n2c(-c3ccc(Br)cc3)c[n+]3c2CCCCC3)cc1	-	-6	-	-	-	-
Cc1sc2ncnc(NCC(C)(C)N3CCOCC3)c2c1C	-	-	162	-	-	-
O=c1c2ccccc2nnn1Cc1ccc(F)cc1	-	-	-	-	-	-
C=CCOc1ccccc1/C=N/n1nnnc1N	-	-	-	-	-	-
CC(NC(=O)C1CC1)C(c1cccs1)N1CCOCC1 (centres undefined)	-	-	-	-	-	-
